Test results reported in ChEMBL document CHEMBL1143867, “Novel three-component synthesis and antiproliferative properties of diversely functionalized pyrrolines” (2008).
The source made the active and inactive calls. The rule behind the calls is not given here.

Experiments:
Jurkat [1] = experiment: Growth inhibition of human Jurkat cells assessed as decrease in cell count at 50 uM by Trypan blue dye exclusion method; assay type: functional, cell-based
HeLa = experiment: Antiproliferative activity against human HeLa cells after 48 hrs by MTT assay relative to control; assay type: functional, cell-based
Procedure, shortened: (§1)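 Cells (HeLa cervical or MCF7/AZ breast adenocarcinoma) exposed to test agents 48 h; mixtures at final 100 μM, individual isomers at final 100, 50 and 5 μM. Viability read by MTT (mitochondrial dehydrogenase activity), expressed as % remaining viability vs DMSO control. Two independent experiments, each in 4 replicates; mean ± SD.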

MCF7/AZ = experiment: Antiproliferative activity against human MCF7/AZ cells after 48 hrs by MTT assay relative to control; assay type: functional, cell-based; procedure, shortened: as §1
Jurkat [2] = experiment: Induction of apoptosis in human Jurkat cells after 48 hrs at 50 uM by flow cytometry relative to control; assay type: functional
Procedure, shortened: (§2)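 Jurkat T-cell leukemia cells treated 48 h with test agents at 50 μM (podophyllotoxin reference at 5 μM). Flow cytometric annexin-V/propidium iodide staining scored % apoptotic cells and % live cells, each relative to DMSO control. Two independent experiments, each in 3 replicates; mean ± SD.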

Jurkat [3] = experiment: Induction of apoptosis in human Jurkat cells assessed as viable cells at 50 uM after 48 hrs by flow cytometry relative to control; assay type: functional; conditions: read-out: Activity; procedure, shortened: as §2
Jurkat [4] = experiment: Growth inhibition of human Jurkat cells at 50 uM by Trypan blue dye exclusion method; assay type: functional, cell-based
Jurkat [5] = experiment: Induction of apoptosis in human Jurkat cells assessed as viable cells at 5 uM after 48 hrs by flow cytometry relative to control; assay type: functional; conditions: read-out: Activity
Procedure, shortened: (§3)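 Jurkat human T-cell leukemia cells were exposed to compound for 48 h and then stained with annexin-V/propidium iodide for flow cytometry. Apoptotic and live cell percentages are expressed relative to a DMSO control. Values are mean ± SD from two independent experiments, each run in 3 replicates.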

Jurkat [6] = experiment: Induction of apoptosis in human Jurkat cells after 48 hrs at 5 uM by flow cytometry relative to control; assay type: functional; procedure, shortened: as §3

Compound | Activity (Jurkat [1]) | Activity (HeLa) | Activity (MCF7/AZ) | Activity (Jurkat [2]) | viability at 50 µM (Jurkat [3]) | Activity (Jurkat [4]) | viability at 5 µM (Jurkat [5]) | Activity (Jurkat [6])
Cc1ccc(S(=O)(=O)N2C(N)=C(C#N)[C@@H](c3ccccc3)[C@H]2C(=O)c2ccc(Br)cc2)cc1 (relative stereo) | Active | Active | Active | 30% | 56% | – | – | –
Cc1ccc(S(=O)(=O)N2C(N)=C(C#N)[C@@H](c3ccccc3)[C@@H]2C(=O)c2ccc(Br)cc2)cc1 (relative stereo) | – | Active | Active | 3% | 96% | Active | – | –
COc1ccc(S(=O)(=O)N2C(N)=C(C#N)[C@@H](c3ccccc3)[C@@H]2C(=O)c2ccc(Br)cc2)cc1 (relative stereo) | – | Active | Active | – | – | – | – | –
COc1ccc(S(=O)(=O)N2C(N)=C(C#N)[C@@H](c3ccccc3)[C@H]2C(=O)c2ccc(Br)cc2)cc1 (relative stereo) | – | Active | Active | – | – | – | – | –
COc1cc([C@@H]2c3cc4c(cc3[C@H](O)[C@H]3COC(=O)[C@H]23)OCO4)cc(OC)c1OC [PODOFILOX] | – | – | – | – | – | – | 22% | 63%
